This note sets out measurements from ChEMBL document CHEMBL1641461, “Azaindoles as potent CRTH2 receptor antagonists” (Bioorg Med Chem Lett, 2011).

For data set [1], the target named is T1, Prostaglandin D2 receptor 2 (Homo sapiens, UniProt Q9Y5Y4).
T1 sequence (Q9Y5Y4 whole entry): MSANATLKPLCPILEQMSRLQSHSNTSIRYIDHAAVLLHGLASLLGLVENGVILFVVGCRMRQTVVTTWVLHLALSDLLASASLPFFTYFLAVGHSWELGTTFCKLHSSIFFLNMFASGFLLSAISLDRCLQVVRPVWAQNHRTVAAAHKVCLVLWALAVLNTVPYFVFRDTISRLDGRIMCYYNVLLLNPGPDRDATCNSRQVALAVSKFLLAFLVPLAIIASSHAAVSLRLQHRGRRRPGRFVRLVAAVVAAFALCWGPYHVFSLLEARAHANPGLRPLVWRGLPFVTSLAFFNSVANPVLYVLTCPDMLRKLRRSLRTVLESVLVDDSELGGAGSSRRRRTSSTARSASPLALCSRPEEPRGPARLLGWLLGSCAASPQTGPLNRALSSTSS
Nature of the data set: Displacement of radioligand from human CRTH2 expressed in HEK293 cells by competitive binding assay. The data set is classed as cell-based. In a few lines:
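Radioligand competition binding on membranes from HEK293 (EBNA) cells stably expressing hCRTH2, in 10 mM HEPES/KOH. Mean of two or more experiments.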

In the next data set the target is T2, Thromboxane A2 receptor (Homo sapiens, UniProt P21731).
T2 sequence (P21731 whole entry): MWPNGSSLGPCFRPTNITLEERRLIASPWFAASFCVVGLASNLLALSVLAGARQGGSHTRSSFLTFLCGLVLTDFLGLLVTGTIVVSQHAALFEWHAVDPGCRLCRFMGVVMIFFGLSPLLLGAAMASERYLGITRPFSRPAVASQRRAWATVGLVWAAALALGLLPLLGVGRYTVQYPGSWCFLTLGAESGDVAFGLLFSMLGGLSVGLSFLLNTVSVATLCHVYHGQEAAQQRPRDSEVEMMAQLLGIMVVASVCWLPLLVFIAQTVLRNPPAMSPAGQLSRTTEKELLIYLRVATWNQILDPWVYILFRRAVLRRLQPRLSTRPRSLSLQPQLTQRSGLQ
Nature of the data set: Displacement of radioligand from prostanoid TP receptor expressed in HEK293 cells by competitive binding assay. The data set is classed as cell-based.

Data set [2] has as its target T3, Prostaglandin D2 receptor (Homo sapiens, UniProt Q13258).
T3 sequence (Q13258 whole entry): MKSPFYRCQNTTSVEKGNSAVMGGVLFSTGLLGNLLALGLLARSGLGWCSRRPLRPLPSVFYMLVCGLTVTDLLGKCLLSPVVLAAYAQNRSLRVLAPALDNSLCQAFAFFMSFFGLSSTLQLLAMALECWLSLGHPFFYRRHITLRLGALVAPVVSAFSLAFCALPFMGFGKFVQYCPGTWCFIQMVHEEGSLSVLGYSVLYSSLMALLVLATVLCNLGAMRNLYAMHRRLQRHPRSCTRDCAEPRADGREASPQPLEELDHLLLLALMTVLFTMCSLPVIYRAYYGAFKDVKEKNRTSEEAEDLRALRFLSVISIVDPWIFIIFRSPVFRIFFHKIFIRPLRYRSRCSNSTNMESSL
Nature of the data set: Displacement of radioligand from prostanoid DP receptor expressed in HEK293 cells by competitive binding assay. It counts as cell-based.

The target in data set [3] is T1, Prostaglandin D2 receptor 2. As to the kind of experiment: Antagonist activity at human CRTH2 expressed in HEK293 cells assessed as inhibition of forskolin-induced increase intracellular [125I]cAMP level by scintillation proximity assay. The data set is classed as functional, cell-based. In a few lines: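 Intracellular cAMP measured by ¹²⁵I-cAMP scintillation proximity assay in Hank's balanced salt solution with 25 mM HEPES and forskolin. Values are the mean of two or more experiments.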

Data set [4] can be described thus: Bioavailability in Sprague-Dawley rat at 5 mg/kg, po and 1 mg/kg, iv. It counts as ADME, organism-based. The note with it: in vivo. In a few lines:
(§1)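 Rats dosed PO at 5 mg/kg (5 mL/kg) in 0.5% methocel and IV at 1 mg/kg (1 mL/kg) in 60% PEG 200; n = 2.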

A short description of data set [5]: Half life in Sprague-Dawley rat at 5 mg/kg, po and 1 mg/kg, iv. It counts as ADME, organism-based. The conditions noted are these: in vivo. In a few lines: as §1
Data set [6] in a line: Clearance in Sprague-Dawley rat at 5 mg/kg, po and 1 mg/kg, iv. It counts as ADME, organism-based. The note with it: in vivo. A digest of the protocol: as §1
For a further data set, the target named is Cytochrome P450 3A4 (Homo sapiens, UniProt P08684). Nature of the data set: Inhibition of CYP3A4. The data set is classed as ADME. A digest of the protocol: (§2)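 CYP2C9 and CYP3A4 inhibition IC50 values, averaged over at least two experiments.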
Sequence of Cytochrome P450 3A4 (P08684 whole entry): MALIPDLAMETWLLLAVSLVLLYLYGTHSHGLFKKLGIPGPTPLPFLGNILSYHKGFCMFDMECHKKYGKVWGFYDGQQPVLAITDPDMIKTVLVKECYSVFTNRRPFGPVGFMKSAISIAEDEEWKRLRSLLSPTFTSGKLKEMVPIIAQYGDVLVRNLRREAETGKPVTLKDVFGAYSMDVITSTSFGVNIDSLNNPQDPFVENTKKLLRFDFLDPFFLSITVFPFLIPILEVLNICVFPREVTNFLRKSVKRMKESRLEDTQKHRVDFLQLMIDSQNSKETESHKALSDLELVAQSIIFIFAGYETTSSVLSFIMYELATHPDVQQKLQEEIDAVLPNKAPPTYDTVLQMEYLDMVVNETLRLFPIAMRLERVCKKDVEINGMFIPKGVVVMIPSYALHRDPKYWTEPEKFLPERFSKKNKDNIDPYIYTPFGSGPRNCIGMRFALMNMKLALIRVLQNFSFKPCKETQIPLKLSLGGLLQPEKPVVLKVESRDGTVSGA
Data set [7] in a line: Volume of distribution in Sprague-Dawley rat at 5 mg/kg, po and 1 mg/kg, iv. The note with it: in vivo. It counts as ADME, organism-based. A digest of the protocol:
as §1

A further data set has as its target Cytochrome P450 2C9 (Homo sapiens, UniProt P11712). Nature of the data set: Inhibition of CYP2C9. It counts as ADME. A digest of the protocol:
as §2

The next data set deals with Rattus norvegicus. Nature of the data set: (§3) Bioavailability in Sprague-Dawley rat at 1 mg/kg, iv. It counts as ADME, organism-based. The conditions noted are these: in vivo.
A short description of data set [8]: as §3. It counts as ADME, organism-based. The conditions noted are these: Sprague-Dawley, in vivo.

Sequence of Cytochrome P450 2C9 (P11712 whole entry): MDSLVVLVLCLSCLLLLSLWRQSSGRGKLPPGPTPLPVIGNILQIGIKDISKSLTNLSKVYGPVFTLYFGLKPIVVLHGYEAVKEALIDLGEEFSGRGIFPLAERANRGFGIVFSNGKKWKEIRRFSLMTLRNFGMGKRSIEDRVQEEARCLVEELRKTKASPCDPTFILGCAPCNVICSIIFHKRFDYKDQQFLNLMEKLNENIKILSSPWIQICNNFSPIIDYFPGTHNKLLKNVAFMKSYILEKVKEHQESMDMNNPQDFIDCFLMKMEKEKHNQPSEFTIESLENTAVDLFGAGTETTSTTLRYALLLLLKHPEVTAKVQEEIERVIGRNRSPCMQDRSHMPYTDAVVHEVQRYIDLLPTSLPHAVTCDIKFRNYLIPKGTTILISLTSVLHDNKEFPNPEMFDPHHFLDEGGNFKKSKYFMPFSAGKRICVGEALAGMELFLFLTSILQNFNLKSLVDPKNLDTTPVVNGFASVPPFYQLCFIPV

`CN([C@@H]1CCc2c(CC(=O)O)c3cnccc3n2C1)S(=O)(=O)c1ccc(F)cc1`: the Ki in data set [1] is 6720 nM; at Thromboxane A2 receptor it was above 6800 nM; in [2] it was above 3400 nM.

Regarding `CN([C@@H]1CCc2c(CC(=O)O)c3ccncc3n2C1)S(=O)(=O)c1ccc(F)cc1`, the IC50 in data set [3] is 351 nM. The Ki in data set [1] is 139 nM; on Thromboxane A2 receptor, above 22000 nM; in data set [2], above 12000 nM.

On to `CN([C@@H]1CCc2c(CC(=O)O)c3cccnc3n2C1)S(=O)(=O)c1ccc(F)cc1`, for which the bioavailability in data set [4] is 50%. The same molecule showed a half-life in data set [5] of 7.5 h. The same molecule gave a clearance in data set [6] of 0.4 mL/min/kg. For the same molecule, the IC50 was 3.4 nM in [3], above 50000 nM against Cytochrome P450 3A4 and above 50000 nM against Cytochrome P450 2C9. Besides, the Ki was 3.3 nM in [1], above 22000 nM on Thromboxane A2 receptor and above 47000 nM in [2]. In data set [7], this molecule registered a Vd of 0.23 L/kg.

Consider `CN([C@@H]1CCc2c(CC(=O)O)c3ccc(Cl)nc3n2C1)S(=O)(=O)c1ccc(F)cc1`, for which the IC50 in data set [3] is 3.2 nM. The Ki is 1.8 nM in data set [1], above 27000 nM at Thromboxane A2 receptor and above 18000 nM in data set [2].

For `CN([C@@H]1CCc2c(CC(=O)O)c3ccc(-c4ccc(F)cc4)nc3n2C1)S(=O)(=O)c1ccc(F)cc1`, the IC50 in [3] turned out to be 3.6 nM. Further, the Ki in data set [1] is 1.9 nM; on Thromboxane A2 receptor, above 1000 nM; in [2], above 3800 nM.

Turning to `C[C@@H](C(=O)N(C)[C@@H]1CCc2c(CC(=O)O)c3cccnc3n2C1)c1ccc(F)cc1`, the bioavailability in data set [4] was determined as 84%. This molecule gave a half-life in [5] of 4 h. In addition, in data set [6], the clearance stood at 3.6 mL/min/kg. In addition, the IC50 in data set [3] is 5.7 nM; against Cytochrome P450 3A4, above 50000 nM; on Cytochrome P450 2C9 it was above 50000 nM. Also, the inhibitory constant (Ki) was 3.4 nM in [1], above 71000 nM at Thromboxane A2 receptor and above 38000 nM in data set [2]. The same molecule registered a Vd in data set [7] of 0.67 L/kg.

Regarding `C[C@H](C(=O)N(C)[C@@H]1CCc2c(CC(=O)O)c3cccnc3n2C1)c1ccc(F)cc1`, the IC50 in [3] was determined as 73.8 nM. Also, the Ki in [1] is 21.1 nM; at Thromboxane A2 receptor it was above 22000 nM; in [2], above 12000 nM.

`CN(C(=O)C(C)(C)c1ccc(F)cc1)[C@@H]1CCc2c(CC(=O)O)c3cccnc3n2C1` showed a F in the data set on Rattus norvegicus of 156%. In data set [5], this molecule showed a half-life of 1.9 h. In addition, the clearance in data set [6] turned out to be 21 mL/min/kg. The 50% inhibitory concentration (IC50) in [3] came to 3.5 nM. Moreover, the Ki is 4.7 nM in data set [1], above 21000 nM at Thromboxane A2 receptor and above 10000 nM in [2]. The molecule further returned a Vd in data set [7] of 1.54 L/kg.

For the molecule `CN(C(=O)C1(c2ccc(F)cc2)CC1)[C@@H]1CCc2c(CC(=O)O)c3cccnc3n2C1`, the bioavailability in [4] was 63%. The molecule also showed a half-life in data set [5] of 3.1 h. In addition, the clearance in data set [6] was found to be 12 mL/min/kg. Further, the IC50 in data set [3] turned out to be 7.5 nM. Besides, the Ki is 3.6 nM in data set [1], above 6800 nM on Thromboxane A2 receptor and above 3700 nM in [2]. For the same molecule, the Vd in data set [7] worked out at 2.2 L/kg.

Turning to `CN(C(=O)C1(c2ccc(F)cc2)CC1(C)C)[C@@H]1CCc2c(CC(=O)O)c3cccnc3n2C1` (stereo partly specified), in data set [3], the IC50 was determined as 4.4 nM. The Ki in [1] was 5.1 nM; at Thromboxane A2 receptor, above 7200 nM; in data set [2], above 4000 nM.

As to `CN(C(=O)C1(c2ccc(F)cc2)CCC1)[C@@H]1CCc2c(CC(=O)O)c3cccnc3n2C1`, the bioavailability in data set [4] amounted to 20%. This molecule had a half-life in data set [5] of 2.1 h. This molecule also yielded a clearance in [6] of 28 mL/min/kg. In addition, the IC50 in [3] was 4.7 nM. Besides, the results for the Ki (in data set [1]; on Thromboxane A2 receptor; in data set [2]) were 3.4 nM, above 7200 nM and above 4000 nM, respectively. In [7], the Vd was 4.58 L/kg.

Turning to `CN(C(=O)C1(c2ccc(F)cc2)CCCC1)[C@@H]1CCc2c(CC(=O)O)c3cccnc3n2C1`, the bioavailability in [4] was 38%. In [5], this molecule had a half-life of 11.6 h. Further, the clearance in data set [6] came to 18 mL/min/kg. In addition, the IC50 in data set [3] turned out to be 4.5 nM. The Ki in data set [1] was 3.9 nM; at Thromboxane A2 receptor, above 7200 nM; in data set [2], above 4000 nM. In addition, in data set [7], the Vd was 1.72 L/kg.

As to `CN(C(=O)C1(c2ccc(F)cc2)CCOCC1)[C@@H]1CCc2c(CC(=O)O)c3cccnc3n2C1`, the IC50 in data set [3] came out at 7 nM. The Ki in data set [1] is 11.5 nM; at Thromboxane A2 receptor, above 7200 nM; in data set [2], above 4000 nM.

Take `CN([C@@H]1CCc2c(CC(=O)O)c3ncccc3n2C1)S(=O)(=O)c1ccc(F)cc1`: the results for the Ki (in data set [1]; at Thromboxane A2 receptor; in data set [2]) were 7190 nM, above 7000 nM and above 1300 nM, respectively.

Consider `CN([C@@H]1CCc2c(CC(=O)O)c3ccccc3n2C1)S(=O)(=O)c1ccc(F)cc1` [MK-7246], for which the bioavailability in data set [8] was determined as 138%. This molecule also had a half-life in data set [5] of 4.1 h. In addition, in data set [6], the clearance came to 3.9 mL/min/kg. The molecule also registered a Vd in [7] of 1.15 L/kg.
